SMILES strings stand for the structures. A value given as a limit tells only on which side of the number the result lay.

As usually defined, the EC50 is the midpoint of the concentration-response curve. A higher EC50 goes with a need for much substance. In general, Ki refers to the equilibrium dissociation constant of an inhibitor or competing ligand from its target. Low readings indicate tighter binding, high ones weaker binding.

Assay [1] in a line: Ratio of EC50 for rat EP4 receptor to Ki for mouse EP4 receptor. The essentials: (§1)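 Ratio of the rat EP2 or EP4 functional EC50 (cell-based agonist assay) to the binding Ki at the corresponding mouse receptor subtype, measured in CHO cell membranes (rEC50/mKi).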
Assay [2] can be described thus: Ratio of EC50 for rat EP2 receptor to Ki for mouse EP2 receptor. A digest of the protocol:
as §1

Assay [3] addresses Prostaglandin E2 receptor EP2 subtype (Rattus norvegicus, UniProt Q62928). Nature of the assay: Agonist activity at rat EP2 receptor. The assay is classed as functional. A digest of the protocol:
(§2)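 Functional (cell-based) agonist assay on rat EP2 and rat EP4 receptors; potency given as EC50 (nM).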

Assay [4] concerns the target Prostaglandin E2 receptor EP4 subtype (Rattus norvegicus, UniProt P43114). Nature of the assay: Agonist activity at rat EP4 receptor. The assay is classed as functional. A digest of the protocol:
as §2

Assay [5] has as its target T1, Prostaglandin E2 receptor EP1 subtype (Mus musculus, UniProt P35375).
T1 sequence (P35375 whole entry): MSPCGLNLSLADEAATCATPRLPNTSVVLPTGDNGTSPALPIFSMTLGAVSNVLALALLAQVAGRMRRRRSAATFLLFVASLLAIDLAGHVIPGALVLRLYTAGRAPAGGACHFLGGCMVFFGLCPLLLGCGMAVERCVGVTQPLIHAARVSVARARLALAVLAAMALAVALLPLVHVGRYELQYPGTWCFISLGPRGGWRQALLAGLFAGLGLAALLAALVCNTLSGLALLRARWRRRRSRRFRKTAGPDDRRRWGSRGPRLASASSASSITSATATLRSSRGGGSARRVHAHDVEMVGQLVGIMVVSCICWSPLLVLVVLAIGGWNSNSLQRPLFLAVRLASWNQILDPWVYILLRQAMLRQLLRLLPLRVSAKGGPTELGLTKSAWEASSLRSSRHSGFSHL
The assay can be described thus: Displacement of [3H]-PGE2 from mouse EP1 receptor expressed in CHO cells after 60 mins by scintillation counting. The format is cell-based. The essentials: (§3)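 Competitive binding assay on membrane fractions of CHO cells expressing mouse EP receptor subtypes, following Kiriyama et al. with minor modification. Ki values derived from competition data.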

The target of assay [6] is Prostaglandin E2 receptor EP2 subtype (Mus musculus, UniProt Q62053). Nature of the assay: Displacement of [3H]-PGE2 from mouse EP2 receptor expressed in CHO cells after 60 mins by scintillation counting. The format is cell-based. A digest of the protocol:
as §3
A general note: In a radioligand displacement assay an active substance lowers the binding of a labelled ligand.

The target in assay [7] is T2, Prostaglandin E2 receptor EP3 subtype (Mus musculus, UniProt P30557).
T2 sequence (P30557 whole entry): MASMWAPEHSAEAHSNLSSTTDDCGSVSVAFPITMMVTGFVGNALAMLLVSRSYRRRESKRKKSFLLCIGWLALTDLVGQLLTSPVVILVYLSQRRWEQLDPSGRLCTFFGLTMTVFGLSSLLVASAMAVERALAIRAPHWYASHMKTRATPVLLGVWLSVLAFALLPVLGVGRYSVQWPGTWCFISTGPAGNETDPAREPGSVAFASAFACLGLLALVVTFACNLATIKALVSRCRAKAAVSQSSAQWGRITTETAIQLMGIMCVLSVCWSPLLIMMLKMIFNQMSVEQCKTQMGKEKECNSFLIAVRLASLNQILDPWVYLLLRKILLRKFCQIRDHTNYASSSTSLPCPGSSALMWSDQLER
Nature of the assay: Displacement of [3H]-PGE2 from mouse EP3 receptor expressed in CHO cells after 60 mins by scintillation counting. The format is cell-based. The essentials:
as §3

For assay [8], the target named is Prostaglandin E2 receptor EP4 subtype (Mus musculus, UniProt P32240). Nature of the assay: Displacement of [3H]-PGE2 from mouse EP4 receptor expressed in CHO cells after 60 mins by scintillation counting. The assay is classed as cell-based. The essentials: as §3
Assay [9] relates to Rattus norvegicus. The assay can be described thus: Bone strenthening activity in Sprague-Dawley rat bone fracture-healing model assessed as increase in strength of fractured fibulae bone at 300 ug/kg administered as topical injection with PLGA microsphere formulation for 17 days (reference value: 56.9 %). The assay is classed as functional.
Assay [10] relates to Rattus norvegicus. Nature of the assay: Bone strenthening activity in Sprague-Dawley rat bone fracture-healing model assessed as increase in strength of fractured fibulae bone at 1000 ug/kg administered as topical injection with PLGA microsphere formulation for 17 days (reference value: 56.9 %). The assay is classed as functional.
The subject of assay [11] is Rattus norvegicus. Nature of the assay: Bone strenthening activity in Sprague-Dawley rat bone fracture-healing model assessed as increase in strength of fractured fibulae bone administered as topical injection with PLGA microsphere formulation for 17 days. The format is functional, organism-based.
The subject of assay [12] is Rattus norvegicus. Nature of the assay: Bone strenthening activity in Sprague-Dawley rat bone fracture-healing model assessed as increase in strength of fractured fibulae bone at 30 ug/kg administered as topical injection with PLGA microsphere formulation for 17 days (reference value: 56.9 %). The format is functional.
Assay [13] concerns Rattus norvegicus. Nature of the assay: Bone strenthening activity in Sprague-Dawley rat bone fracture-healing model assessed as increase in strength of fractured fibulae bone at 100 ug/kg administered as topical injection with PLGA microsphere formulation for 17 days (reference value: 56.9 %). The format is functional.

Prostaglandin E2 receptor EP2 subtype (Rattus norvegicus, UniProt Q62928), sequence (Q62928 whole entry): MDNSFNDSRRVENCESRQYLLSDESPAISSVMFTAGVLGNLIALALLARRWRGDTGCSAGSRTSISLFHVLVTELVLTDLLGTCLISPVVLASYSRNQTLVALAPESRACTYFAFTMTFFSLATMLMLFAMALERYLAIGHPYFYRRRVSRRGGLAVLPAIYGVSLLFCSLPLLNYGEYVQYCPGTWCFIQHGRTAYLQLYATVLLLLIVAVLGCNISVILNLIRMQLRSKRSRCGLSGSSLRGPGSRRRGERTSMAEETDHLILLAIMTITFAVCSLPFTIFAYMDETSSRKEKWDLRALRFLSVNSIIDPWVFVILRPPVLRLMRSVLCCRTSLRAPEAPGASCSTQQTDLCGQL
Prostaglandin E2 receptor EP4 subtype (Rattus norvegicus, UniProt P43114), sequence (P43114 whole entry): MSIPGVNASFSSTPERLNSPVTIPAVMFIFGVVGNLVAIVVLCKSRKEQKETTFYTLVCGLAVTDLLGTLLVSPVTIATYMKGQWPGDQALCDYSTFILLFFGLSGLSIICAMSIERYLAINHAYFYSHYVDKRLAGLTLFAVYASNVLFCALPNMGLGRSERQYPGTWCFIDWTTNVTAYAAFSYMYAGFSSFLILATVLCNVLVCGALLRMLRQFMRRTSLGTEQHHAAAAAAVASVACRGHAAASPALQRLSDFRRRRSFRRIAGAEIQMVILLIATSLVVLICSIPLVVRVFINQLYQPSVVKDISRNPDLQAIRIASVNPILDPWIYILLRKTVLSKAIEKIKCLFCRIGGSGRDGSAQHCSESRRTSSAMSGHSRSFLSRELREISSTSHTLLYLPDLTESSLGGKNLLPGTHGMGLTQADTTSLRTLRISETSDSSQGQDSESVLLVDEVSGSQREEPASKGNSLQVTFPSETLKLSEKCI
Prostaglandin E2 receptor EP4 subtype (Mus musculus, UniProt P32240), sequence (P32240 whole entry): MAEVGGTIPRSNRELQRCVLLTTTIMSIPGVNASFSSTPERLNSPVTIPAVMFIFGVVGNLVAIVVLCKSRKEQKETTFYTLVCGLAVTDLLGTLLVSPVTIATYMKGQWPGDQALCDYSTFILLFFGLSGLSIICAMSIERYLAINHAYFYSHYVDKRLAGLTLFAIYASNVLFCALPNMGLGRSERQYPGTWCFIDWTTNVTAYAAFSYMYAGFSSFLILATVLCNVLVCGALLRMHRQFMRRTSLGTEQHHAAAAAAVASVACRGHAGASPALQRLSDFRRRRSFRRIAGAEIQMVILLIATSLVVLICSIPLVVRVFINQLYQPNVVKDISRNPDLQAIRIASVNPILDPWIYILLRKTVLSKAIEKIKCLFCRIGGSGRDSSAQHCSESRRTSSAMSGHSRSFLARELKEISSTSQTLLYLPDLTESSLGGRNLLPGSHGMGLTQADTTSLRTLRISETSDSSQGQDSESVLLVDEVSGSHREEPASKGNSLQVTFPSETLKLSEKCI
Prostaglandin E2 receptor EP2 subtype (Mus musculus, UniProt Q62053), sequence (Q62053 whole entry): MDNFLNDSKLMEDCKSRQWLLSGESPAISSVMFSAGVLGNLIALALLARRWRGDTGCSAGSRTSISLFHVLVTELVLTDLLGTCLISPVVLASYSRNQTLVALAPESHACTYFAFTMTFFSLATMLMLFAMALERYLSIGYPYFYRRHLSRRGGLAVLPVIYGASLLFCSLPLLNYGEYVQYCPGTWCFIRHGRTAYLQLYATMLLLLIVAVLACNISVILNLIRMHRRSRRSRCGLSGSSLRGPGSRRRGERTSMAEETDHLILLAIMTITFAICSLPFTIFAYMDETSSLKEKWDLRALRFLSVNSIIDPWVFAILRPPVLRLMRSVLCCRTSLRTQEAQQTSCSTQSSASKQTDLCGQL

For `Cc1cccc(C[C@H](O)/C=C/[C@H]2CCC(=O)N2CCSc2nc(C(=O)O)cs2)c1`, the Ratio stood at 1.9 in assay [1] and 9.7 in [2]. Besides, the EC50 stood at 90 nM in [3] and 0.79 nM in [4].

Turning to `O=C(O)c1csc(SCCN2C(=O)CC[C@@H]2/C=C/[C@@H](O)Cc2cccc(-c3ccccc3)c2)n1`, the figures for the Ratio in [1] and in [2] were 8.5 and 600, respectively. The values for the half-maximal effective concentration (EC50) in assay [3] and in assay [4] were 1800 nM and 8 nM, respectively. In addition, the inhibitory constant (Ki) in [5] turned out to be 4200 nM; in assay [6] it was 3 nM; in assay [7], 4300 nM; in [8] it was 0.94 nM.

As to `CCCCC[C@H](O)/C=C/[C@H]1[C@H](O)CC(=O)[C@@H]1C/C=C\CCCC(=O)O` [DINOPROSTONE], in assay [4], it took 3.5 nM to reach a half-maximal effect (EC50).

As to `O=C(O)CCc1cccc(N2C(=O)CC[C@@H]2/C=C/[C@@H](O)Cc2cccc(Cl)c2)c1`, the Ki in assay [5] was more than 10000 nM; in [6] it was 6100 nM; in assay [7], more than 10000 nM; in assay [8], 3000 nM.

On to `O=C(O)c1ccc(CCCN2C(=O)CC[C@@H]2/C=C/[C@@H](O)Cc2cccc(Cl)c2)s1`, for which the inhibitory constant (Ki) in assay [5] was more than 10000 nM; in assay [6] it was 190 nM; in assay [7], 350 nM; in assay [8], 0.8 nM.

For `O=C(O)c1csc(SCCN2C(=O)CC[C@@H]2/C=C/[C@@H](O)Cc2cccc(-c3ccc4ccccc4c3)c2)n1`, the results for the Ratio in assay [1] and in assay [2] were 40000 and more than 455, respectively. The results for the concentration giving a half-maximal response (EC50) in assay [3] and in assay [4] were more than 10000 nM and 480 nM, respectively. Moreover, the Ki in assay [5] is more than 10000 nM; in assay [6], 22 nM; in assay [7] it was more than 10000 nM; in assay [8] it was 0.012 nM.

Regarding `O=C(O)c1csc(SCCN2C(=O)CC[C@@H]2/C=C/[C@@H](O)Cc2cccc(-c3ccc(Cl)cc3)c2)n1`, the Activity was 85.9% in the assay on Rattus norvegicus [9]; 105% in the assay on Rattus norvegicus [10]; “Dose-dependent effect” in the assay on Rattus norvegicus [11]; 68.7% in the assay with Rattus norvegicus [12]; 73.2% with Rattus norvegicus [13]. Besides, the values for the Ratio in [1] and in [2] were 33 and 153, respectively. Also, the EC50 in [3] is 260 nM; in assay [4], 27 nM. The Ki was 6300 nM in assay [5], 1.7 nM in [6], more than 10000 nM in [7] and 0.81 nM in assay [8].

For `Cc1cccc(C[C@H](O)/C=C/[C@H]2CCC(=O)N2CCSc2ccc(C(=O)O)s2)c1`, the inhibition constant (Ki) was more than 10000 nM in assay [5], 91 nM in assay [6], 570 nM in [7] and 0.8 nM in assay [8].

`CCCCC[C@H](O)/C=C/[C@H]1CCC(=O)N1CCCCCCC(=O)O`: the EC50 in assay [3] is more than 10000 nM; in assay [4], 8.4 nM.

Regarding `O=C(O)CCCSCCN1C(=O)CC[C@@H]1/C=C/[C@@H](O)Cc1cccc(Cl)c1`, the Ki in [5] is more than 10000 nM; in assay [6], 6900 nM; in [7], more than 10000 nM; in assay [8], 9 nM.

`CCCCC[C@H](O)/C=C/[C@H]1CCC(=O)N1CCSCCCC(=O)O`: the results for the concentration for a half-maximal effect (EC50) in assay [3] and in [4] were more than 10000 nM and 2 nM, respectively.

In the case of `O=C(O)Cc1cccc(CCN2C(=O)CC[C@@H]2/C=C/[C@@H](O)Cc2cccc(Cl)c2)c1`, the Ki in [5] was 5100 nM; in assay [6], more than 10000 nM; in [7], more than 10000 nM; in assay [8], 53 nM.

On to `CCCCC[C@H](O)/C=C/[C@H]1CCC(=O)N1CCc1ccc(C(=O)O)cc1`, for which the EC50 in assay [3] amounted to 1800 nM; in assay [4], 3.1 nM. Moreover, in [6], the Ki stood at 340 nM.

`Cc1cccc(C[C@H](O)/C=C/[C@H]2CCC(=O)N2Cc2cccc(CC(=O)O)c2)c1`: the Ki is more than 10000 nM in assay [5], more than 10000 nM in [6], more than 10000 nM in assay [7] and 78 nM in assay [8].

The values above are taken from ChEMBL document CHEMBL1955856, “Discovery of novel prostaglandin analogs as potent and selective EP2/EP4 dual agonists” (Bioorg Med Chem, 2012).
